Reference: ChEMBL document CHEMBL4602706, “Natural Product Evodiamine with Borate Trigger Unit: Discovery of Potent Antitumor Agents against Colon Cancer” (ACS Med Chem Lett, 2020)
Calls of active or inactive are those of the source. No cut-off for these calls is given here.

Tests used:
[1] = system: HCT-116; assay: Antiproliferative activity against human HCT116 cells incubated for 72 hrs by CCK8 assay; format: functional, cell-based
Method in brief: (§1)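 HCT116, MCF-7 and A549 human cancer cell lines; antiproliferative activity read out by CCK8 assay. Evodiamine derivatives and camptothecin served as positive controls.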

[2] = system: MCF7; assay: Antiproliferative activity against human MCF7 cells incubated for 72 hrs by CCK8 assay; format: functional, cell-based; method in brief: as §1
[3] = system: A549; assay: Antiproliferative activity against human A549 cells incubated for 72 hrs by CCK8 assay; format: functional, cell-based; method in brief: as §1
[4] = target: T1, DNA topoisomerase 1 (Homo sapiens) (UniProt P11387); assay: Inhibition of Top1 (unknown origin) at 500 uM using supercoiled pBR322 plasmid DNA as substrate incubated for 15 mins by PI staining based agarose gel electrophoresis analysis
T1 sequence (whole entry): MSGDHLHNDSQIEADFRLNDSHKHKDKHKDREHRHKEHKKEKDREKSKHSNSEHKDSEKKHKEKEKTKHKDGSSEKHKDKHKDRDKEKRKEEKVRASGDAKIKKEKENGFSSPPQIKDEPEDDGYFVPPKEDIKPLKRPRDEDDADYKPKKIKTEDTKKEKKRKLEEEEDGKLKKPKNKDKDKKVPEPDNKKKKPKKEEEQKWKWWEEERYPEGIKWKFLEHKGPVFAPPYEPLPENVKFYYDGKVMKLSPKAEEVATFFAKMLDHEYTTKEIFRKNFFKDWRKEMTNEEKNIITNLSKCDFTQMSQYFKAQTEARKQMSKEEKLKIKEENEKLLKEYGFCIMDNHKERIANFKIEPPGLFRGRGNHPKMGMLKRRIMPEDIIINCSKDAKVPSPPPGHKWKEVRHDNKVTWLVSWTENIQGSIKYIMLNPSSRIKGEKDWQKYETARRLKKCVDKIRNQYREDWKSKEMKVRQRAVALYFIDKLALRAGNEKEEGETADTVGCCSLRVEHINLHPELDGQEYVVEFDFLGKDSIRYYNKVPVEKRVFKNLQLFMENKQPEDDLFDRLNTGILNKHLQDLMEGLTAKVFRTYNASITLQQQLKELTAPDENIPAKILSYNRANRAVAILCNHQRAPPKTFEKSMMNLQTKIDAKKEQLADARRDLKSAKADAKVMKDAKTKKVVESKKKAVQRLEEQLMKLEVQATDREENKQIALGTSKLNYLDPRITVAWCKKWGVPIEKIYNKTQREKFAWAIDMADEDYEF
Method in brief: (§2)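 Top1 inhibition tested at 500, 250 and 125 μM, and over 27.9 to 250 μM for selected compounds.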

[5] = target: T1, DNA topoisomerase 1 (Homo sapiens); assay: Inhibition of Top1 (unknown origin) at 125 uM using supercoiled pBR322 plasmid DNA as substrate incubated for 15 mins by PI staining based agarose gel electrophoresis analysis; method in brief: as §2
[6] = target: T2, DNA topoisomerase II (Homo sapiens) (UniProt P11388+Q02880); assay: Inhibition of Top2 (unknown origin) at 50 uM using supercoiled pBR322 plasmid DNA as substrate incubated for 30 mins by PI staining based agarose gel electrophoresis analysis; format: protein assay
[7] = target: T1, DNA topoisomerase 1 (Homo sapiens); assay: Inhibition of Top1 (unknown origin) at 83.3 uM using supercoiled pBR322 plasmid DNA as substrate incubated for 15 mins by PI staining based agarose gel electrophoresis analysis
[8] = target: T2, DNA topoisomerase II (Homo sapiens); assay: Inhibition of Top2 (unknown origin) using supercoiled pBR322 plasmid as substrate incubated for 30 mins by PI staining based agarose gel electrophoresis analysis; format: protein assay
[9] = system: HCT-116; assay: Induction of apoptosis in human HCT116 cells assessed as apoptotic cells at 0.05 uM incubated for 48 hrs by AnnexinV-FITC/PI staining based flow cytometric analysis (reference value: 6.25 to 8.23%); format: functional
Method in brief: (§3)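 HCT116 cells exposed to 0.05, 0.2 or 0.4 μM for 48 h. Apoptotic cells quantified by flow cytometry, n = 3.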

[10] = system: HCT-116; assay: Induction of apoptosis in human HCT116 cells assessed as apoptotic cells at 0.2 uM incubated for 48 hrs by AnnexinV-FITC/PI staining based flow cytometric analysis (reference value: 6.25 to 8.23%); format: functional; method in brief: as §3
[11] = system: HCT-116; assay: Induction of apoptosis in human HCT116 cells assessed as apoptotic cells at 0.4 uM incubated for 48 hrs by AnnexinV-FITC/PI staining based flow cytometric analysis (reference value: 6.25 to 8.23%); format: functional; method in brief: as §3
[12] = system: HCT-116; assay: Induction of cell cycle arrest in human HCT116 cells assessed as accumulation at G1 phase at 0.05 uM incubated for 24 hrs by propidium iodide staining based flow cytometry (reference value: 38.49 to 51.18%); format: functional
[13] = system: HCT-116; assay: Induction of cell cycle arrest in human HCT116 cells assessed as accumulation at G1 phase at 0.2 uM incubated for 24 hrs by propidium iodide staining based flow cytometry (reference value: 38.49 to 51.18%); format: functional
[14] = system: HCT-116; assay: Induction of cell cycle arrest in human HCT116 cells assessed as accumulation at G1 phase at 0.4 uM incubated for 24 hrs by propidium iodide staining based flow cytometry (reference value: 38.49 to 51.18%); format: functional
[15] = system: HCT-116; assay: Induction of cell cycle arrest in human HCT116 cells assessed as accumulation at G2 phase at 0.05 uM incubated for 24 hrs by propidium iodide staining based flow cytometry (reference value: 18.51 to 20.82%); format: functional
[16] = system: HCT-116; assay: Induction of cell cycle arrest in human HCT116 cells assessed as accumulation at G2 phase at 0.2 uM incubated for 24 hrs by propidium iodide staining based flow cytometry (reference value: 18.51 to 20.82%); format: functional
[17] = system: HCT-116; assay: Induction of cell cycle arrest in human HCT116 cells assessed as accumulation at G2 phase at 0.4 uM incubated for 24 hrs by propidium iodide staining based flow cytometry (reference value: 18.51 to 20.82%); format: functional
[18] = system: HCT-116; assay: Induction of cell cycle arrest in human HCT116 cells assessed as accumulation at S phase at 0.05 uM incubated for 24 hrs by propidium iodide staining based flow cytometry (reference value: 30.31 to 40.69%); format: functional
[19] = system: HCT-116; assay: Induction of cell cycle arrest in human HCT116 cells assessed as accumulation at S phase at 0.2 uM incubated for 24 hrs by propidium iodide staining based flow cytometry (reference value: 30.31 to 40.69%); format: functional
[20] = system: HCT-116; assay: Induction of cell cycle arrest in human HCT116 cells assessed as accumulation at S phase at 0.4 uM incubated for 24 hrs by propidium iodide staining based flow cytometry (reference value: 30.31 to 40.69%); format: functional
[21] = Drug metabolism in PBS buffer assessed as H2O2-mediated 3-Fluoro-10-hydroxy-14-methyl-8,13,13b,14-tetrahydro-7H-indolo[2',3':3,4]pyrido[2,1-b]quinazolin-5-one release rate at pH 7.4 incubated for 8 hrs in presence of 0.05 mM H2O2 by HPLC analysis; format: physicochemical; conditions: pH 7.4, 8 h
Method in brief: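 Release of the parent compound after treatment with H2O2 at varied concentrations, including 0.05 mM, in PBS pH 7.4. Analysed by HPLC.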

[22] = Drug metabolism in human HCT116 cells assessed as 3-Fluoro-10-hydroxy-14-methyl-8,13,13b,14-tetrahydro-7H-indolo[2',3':3,4]pyrido[2,1-b]quinazolin-5-one release at 0.2 mM by UPLC-QTOF/MS analysis relative to control; format: ADME, cell-based; conditions: hct-116, 200 µM, TDE = time-dependent effect
[23] = Metabolic stability in mouse liver microsomes assessed as half life at 1 uM preincubated with compound followed by NADPH addition measured upto 45 mins by LC-MS/MS analysis; format: ADME, Microsome
Method in brief: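 In vitro stability in liver microsomes; terminal half-life determined.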

[24] = system: HCT-116; assay: Induction of apoptosis in human HCT116 cells incubated for 48 hrs by AnnexinV-FITC/PI staining based flow cytometric analysis; format: functional, cell-based
[25] = Drug metabolism in human HCT116 cells assessed as 3-Fluoro-10-hydroxy-14-methyl-8,13,13b,14-tetrahydro-7H-indolo[2',3':3,4]pyrido[2,1-b]quinazolin-5-one release by measuring parent compound retention time incubated for 8 hrs by UPLC-QTOF/MS analysis; format: ADME, cell-based; conditions: hct-116, 8 h
Method in brief: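 Compounds incubated with HCT116 cells; culture media analysed by HPLC after 8, 48 and 72 h. Relative release rate taken from relative peak areas; parent and product identified by retention time.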

[26] = Homo sapiens, HCT-116, 72 h, read-out: IC50
[27] = Homo sapiens, MCF7, 72 h, read-out: IC50
[28] = Homo sapiens, A549, 72 h, read-out: IC50

| Structure (SMILES) | IC50 [1, 26] [nM] | IC50 [2, 27] [nM] | IC50 [3, 28] [nM] | inhibition [4] | inhibition [5] | inhibition [6] | also measured |
| --- | --- | --- | --- | --- | --- | --- | --- |
| CC(=O)Oc1ccc(CCl)cc1 |  |  |  |  |  |  | IC50 ([1]; hct-116): Not Active; IC50 ([2]; mcf7): Not Active; IC50 ([3]; a549): Not Active |
| CN1c2ccccc2C(=O)N2CCc3c(n(C(=O)OC(C)(C)C)c4ccc(OCc5ccc(B(O)O)cc5)cc34)C21 (stereo not drawn) | 520 | 1580 | 7200 |  |  |  |  |
| CN1c2ccc(F)cc2C(=O)N2CCc3c([nH]c4ccc(OCc5ccc(B6OC(C)(C)C(C)(C)O6)cc5)cc34)C21 (stereo not drawn) | 150 | 97 | 120 |  |  |  |  |
| CN1c2ccccc2C(=O)N2CCc3c([nH]c4ccc(B5OC(C)(C)C(C)(C)O5)cc34)C21 (stereo not drawn) | 220 | 390 | 170 |  |  |  |  |

More lines, main results first:

| IC50 [1, 26] [nM] | IC50 [2, 27] [nM] | IC50 [3, 28] [nM] | inhibition [4] | inhibition [5] | inhibition [6] | Structure (SMILES) | also measured |
| --- | --- | --- | --- | --- | --- | --- | --- |
| 69 | 160 | 100 | Active |  |  | CN1c2ccccc2C(=O)N2CCc3c([nH]c4ccc(B(O)O)cc34)C21 (stereo not drawn) |  |
| 65 | 86 | 100 | Active | Active | Active | CN1c2ccccc2C(=O)N2CCc3c([nH]c4ccc(OC(=O)OCc5ccc(B6OC(C)(C)C(C)(C)O6)cc5)cc34)C21 (stereo not drawn) |  |
| 41 | 32 | 44 | Active | Active | Active | CN1c2ccc(F)cc2C(=O)N2CCc3c([nH]c4ccc(OC(=O)OCc5ccc(B(O)O)cc5)cc34)C21 (stereo not drawn) | inhibition [7]: Active; inhibition [8]: Active; Activity [9]: 44.4%; Activity [10]: 54.28%; Activity [11]: 64.47%; Activity [12]: 14.09%; Activity [13]: 7.6%; Activity [14]: 5.41%; Activity [15]: 29.47%; Activity [16]: 43.45%; Activity [17]: 51.23%; Activity [18]: 56.44%; Activity [19]: 48.96%; Activity [20]: 43.36%; Drug metabolism [21]: Dose-dependent effect; Drug metabolism [22]: Tde; half-life at 1 µM [23]: 44.4 s; Activity [24]: Dose-dependent effect; Retention_time [25]: 8.6 min |
| 83 | 59 | 73 | Active | Active |  | CN1c2ccc(F)cc2C(=O)N2CCc3c([nH]c4ccc(OCc5ccc(B(O)O)cc5)cc34)C21 (stereo not drawn) | inhibition [8]: Active |
| 120 | 110 | 74 | Active | Active | Active | CN1c2ccccc2C(=O)N2CCc3c([nH]c4ccc(OCc5ccc(B(O)O)cc5)cc34)C21 (stereo not drawn) |  |
| 63 | 94 | 40 | Active |  |  | CN1c2ccc(F)cc2C(=O)N2CCc3c([nH]c4ccc(B(O)O)cc34)C21 (stereo not drawn) |  |
